Data published in the array DNA melting data of Ke et al. (doi:10.1101/2024.01.08.574731).

Columns and labels:
[1] = melting temperature; fluorescence melt of hairpins on a sequencing array, two-state fit, raised by 9.35 °C to match UV melts; conditions: sodium 0.088 M
In short: (§1)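 Library hairpins on a sequenced MiSeq flow cell carried annealed Cy3 and quencher oligos, and their Cy3 fluorescence was imaged in 50 mM Na-HEPES pH 8.0 with 25 mM NaCl, in 2.5 °C steps up to 60 °C. Signals were normalised to Cy3 before quenching and to control constructs. Melting temperature and folding enthalpy were obtained from bootstrapped two-state fits, combined by inverse-variance weighting across four replicates, and the fitted temperatures were then raised by 9.35 °C to match UV melts.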

[2] = folding enthalpy; higher = less favourable; fluorescence melt of hairpins on a sequencing array, two-state fit; conditions: sodium 0.088 M
In short: as §1

Sequence	Tm [1]	folding enthalpy [2]
GCCTCGCGAAAGCGGTGC ((..(((....)))..))	43.7 °C	-14.1 kcal/mol
GCCTCGGGAAACTGGGGC (((.(.(....).).)))	47.4 °C	-37.5 kcal/mol
GCCTCTACGAAAGTAGGC (((..(((....))))))	47.9 °C	-12.2 kcal/mol
GCCTCTGAAAAGAGGC ((((((....))))))	68.9 °C	-37.8 kcal/mol
GCCTCTGGAAACAGGGGC (((.(((....))).)))	57.4 °C	-45.3 kcal/mol
GCCTGAGGAAACTTGGGC (((..((....))..)))	42.3 °C	-29 kcal/mol
GCCTGCGAAAGCAAAGGC ((((((....)))..)))	59.3 °C	-26.9 kcal/mol
GCCTGCGAAAGCAACGGC ((((((....)))..)))	52.8 °C	-23.6 kcal/mol
GCCTGCGAAAGCAATGGC ((((((....)))..)))	56 °C	-23.8 kcal/mol
GCCTGCGAAAGCATAGGC ((((((....)))..)))	56 °C	-31.4 kcal/mol
GCCTGGCGAAAGCAAAGC ((.(.((....)).).))	31.6 °C	-9.2 kcal/mol
GCCTGGCGAAAGCACGGC (((..((....))..)))	59.1 °C	-24.3 kcal/mol
GCCTGGCGAAAGCATGGC (((..((....))..)))	60.4 °C	-23.7 kcal/mol
GCCTGGCGAAAGCCATGC ((.((((....)))).))	56.7 °C	-17.2 kcal/mol
GCCTGGCGAAAGCCGAGC ((..(((....)))..))	49.5 °C	-13.5 kcal/mol
GCCTGGCGAAAGCCGGC (((.(((....))))))	68.1 °C	-16.5 kcal/mol
GCCTGGCGAAAGCCGTGC ((..(((....)))..))	48.8 °C	-12.9 kcal/mol
GCCTGGCGAAAGCCTTGC ((..(((....)))..))	42.1 °C	-13 kcal/mol
GCCTGGCGAAAGCGGGGC (((..((....))..)))	64 °C	-27 kcal/mol
GCCTGGCGAAAGCTCGGC (((..((....))..)))	55.9 °C	-18.8 kcal/mol
GCCTGGCGAAAGCTGGGC (((..((....))..)))	64.4 °C	-28.2 kcal/mol
GCCTGGGGAAACCCAAGC ((.((((....)))).))	42.7 °C	-21.5 kcal/mol
GCCTGGGGAAACCCAGAC (.(((((....))))).)	44.5 °C	-14.1 kcal/mol

Sequence	Tm [1]	folding enthalpy [2]
GCCTGGGGAAACCCGGGC (((.(((....))).)))	64.6 °C	-39.2 kcal/mol
GCCTGTGGAAACATGGGC (((..((....))..)))	47.4 °C	-29.4 kcal/mol
GCCTTAGGAAACTGAGGC ((((.((....)).))))	49 °C	-41.7 kcal/mol
GCCTTCGAAAGAAAAGGC ((((((....)))..)))	45.7 °C	-27.7 kcal/mol
GCCTTCGAAAGAAGGGC ((((((....))).)))	63.1 °C	-15 kcal/mol
GCCTTCGAAAGAAGTGGC ((((((....)))..)))	44.5 °C	-22 kcal/mol
GCCTTCGAAAGAATCGGC ((((((....)))..)))	34.8 °C	-23.4 kcal/mol
GCCTTCGAAAGAATGGC ((((((....))).)))	49 °C	-27.2 kcal/mol
GCCTTGCGAAAGCAGAGC ((..(((....)))..))	51.2 °C	-11.7 kcal/mol
GCCTTGCGAAAGCCAGGC ((((.((....)).))))	62.6 °C	-31.4 kcal/mol
GCCTTGCGAAAGCTAGGC ((((.((....)).))))	67.2 °C	-44.4 kcal/mol
GCCTTGGAAACAAGGC ((((((....))))))	67.8 °C	-34.6 kcal/mol
GCCTTGGGAAACCAAAGC ((.((((....)))).))	37.6 °C	-18 kcal/mol
GCCTTGGGAAACCAAGGC (((((((....)))))))	68.8 °C	-44.1 kcal/mol
GCCTTGGGAAACTAAGGC (((((.(....).)))))	50.9 °C	-34.7 kcal/mol
GCCTTGGGAAACTAGGGC (((.(.(....).).)))	36.5 °C	-30.1 kcal/mol
GCCTTGTCGAAAGACGGC (((..(((....))))))	47.8 °C	-18 kcal/mol
GCCTTTCGAAAGAAGGC (((.(((....))))))	50.4 °C	-29.1 kcal/mol
GCCTTTGGAAACGAAGGC (((((.(....).)))))	51.6 °C	-35.4 kcal/mol
GCGAAAAGTCGC ((((....))))	41.7 °C	-12.1 kcal/mol
GCGAAACCGAAAGGTCGC (((..(((....))))))	54.4 °C	-29.9 kcal/mol
GCGAAAGATCGC ((((....))))	39.9 °C	-12.4 kcal/mol
GCGAAAGGAAACCTTCGC (((((.(....).)))))	48.8 °C	-34.4 kcal/mol
